Bioassay records (PubChem)
Shown are actives, neighbours in structure and some others; about 3.5% of the full set was active somewhere.
Cneo AK release = causes C. neoformans cell lysis; lysis activity, % at 15 µM; AID 651654; hit rate 0.2% among 360,000; adenylate kinase release luminescence, 4 h; normalised: neutral wells 0, clomiphene wells 100;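 active means mean lysis activity across replicates of at least 80%, whatever share of replicates individually reach that level; inactive means mean lysis activity below 80%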
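Signal: Adenylate kinase release luminescence | Assay system: Log-phase Cryptococcus neoformans yeast cells | Input: Cells at 5 × 10^6 per mL | Buffer or medium: Fresh YPD growth medium | Compound: Single dose | Schedule: Static 4 h at 37 °C with compound, 1 h detection | Controls: Clomiphene | Read-out: Luminescence rise reflecting yeast cell lysis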
FGF22 binding = shifts melting point of recombinant human FGF22 | Q9HCT0 | recombinant FGF22 thermal shift, SYPRO orange fluorescence; percent of sucrose octasulfate shift, DMSO zero | activity (Tm shift, normalised), % at 9.99 µM | hit rate 1.5% among 340,000;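 active means mean Tm shift, scaled 0 neutral to 100 positive control, at about 1.3% or above, every replicate too, limit read from the data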
Target sequence (Q9HCT0 whole entry, looked up): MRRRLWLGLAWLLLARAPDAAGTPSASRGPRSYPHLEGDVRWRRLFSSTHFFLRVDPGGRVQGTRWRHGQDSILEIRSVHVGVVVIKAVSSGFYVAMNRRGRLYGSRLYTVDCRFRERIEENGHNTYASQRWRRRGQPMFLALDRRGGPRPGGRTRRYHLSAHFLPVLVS
rRNA inh HTS = inhibits bacterial ribosomal RNA function over humanized ribosomes; E. coli WT GFP vs humanized-ribosome RFP mutants, fluorescence, 24 h; active compounds read low; DMSO median 0, no signal -100; GFP signal change (wild-type ribosome), % (no concentration beside the values); hit rate 1.6% among 350,000; AID 720706;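 active means significant combined selectivity score with lowered wild-type GFP, culture density cut under 30%, mutant RFP and density less affected; inactive means any of these conditions unmet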
HIV Env fusion = blocks HIV Env-driven cell-cell fusion; hit rate 1.1% among 360,000; HeLa-JRFL Env/CEM21 cell fusion, luciferase; inhibition, % at 12.3 µM;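 active means mean replicate inhibition score of at least 50 and every replicate individually at or above 50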
ERAP1 inh = inhibitors of human ERAP1 aminopeptidase; inhibition, % at 10.7 µM; recombinant ERAP1, Leu-AMC fluorescence, 60 min; hit rate 0.15% among 340,000; AID 652197;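 active means mean replicate inhibition of at least 30%, or all replicates individually reaching that 30% level; inactive means mean below 30% and not every replicate reaching it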
PGC1a acetyl inh = lowers PGC1a acetylation signal in U2OS cells | AlphaScreen anti-acetyl-lysine; with virally co-expressed GCN5 acetyltransferase | inhibition, % at 15.6 µM | hit rate 0.17% among 350,000 | AID 651687;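 active means every replicate shows inhibition of at least 40%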
Hits are given with their value.

COc1ccc(-n2cc(-c3ccccc3)c3c(NCCCN4CCOCC4)ncnc32)cc1 was read as FGF22 binding inactive, rRNA inh HTS inactive, HIV Env fusion inactive, ERAP1 inh inactive and PGC1a acetyl inh inactive.
For C=C1C(=O)[C@]23C[C@H]1CC[C@H]2[C@]1(C)[C@@H](OC(C)=O)CC[C@@](C)(C(=O)O)[C@H]1C[C@@H]3O the results were Cneo AK release inactive, FGF22 binding inactive, rRNA inh HTS inactive, HIV Env fusion inactive and PGC1a acetyl inh inactive.
`CCn1c2ccccc2c2cc([N+](=O)[O-])ccc21` gave FGF22 binding inactive, rRNA inh HTS inactive, HIV Env fusion inactive, ERAP1 inh inactive and PGC1a acetyl inh inactive.
For [O-][N+](=C(c1ccccc1)c1ccccc1)c1ccccc1 the results were Cneo AK release inactive, FGF22 binding 43, rRNA inh HTS inactive, HIV Env fusion inactive, ERAP1 inh inactive and PGC1a acetyl inh inactive.
`Cc1cccc(NC(=O)c2cc(-c3ccc(C)c(C)c3O)n[nH]2)c1` gave Cneo AK release inactive, FGF22 binding inactive, rRNA inh HTS -17.0, HIV Env fusion inactive, ERAP1 inh inactive and PGC1a acetyl inh inactive.
For C[C@@H]1CCCCO[C@@H](CN(C)S(=O)(=O)c2ccccc2)[C@@H](C)CN([C@H](C)CO)C(=O)c2cc(NC(=O)CCC(F)(F)F)ccc2O1 the results were Cneo AK release inactive, FGF22 binding 14.8, rRNA inh HTS inactive, HIV Env fusion inactive, ERAP1 inh inactive and PGC1a acetyl inh inactive.
Screening CC1(C)C2CCC1(C)C(OC(=O)c1ccccc1C(=O)O)C2 (stereo unspecified) returned Cneo AK release inactive, FGF22 binding inactive, rRNA inh HTS inactive, HIV Env fusion inactive, ERAP1 inh inactive and PGC1a acetyl inh inactive.
For CCS(=O)(=O)Nc1ccc2c(c1)C(=O)N(C)[C@H]1CC[C@@H](CC(=O)NCCOC)O[C@@H]1CO2 the results were Cneo AK release inactive, FGF22 binding inactive, rRNA inh HTS inactive, HIV Env fusion inactive and ERAP1 inh inactive.
Screening CC(=O)CCC(=O)OCC(=O)Nc1ccc(SC(F)F)cc1 returned FGF22 binding 43, rRNA inh HTS inactive, HIV Env fusion inactive, ERAP1 inh inactive and PGC1a acetyl inh inactive.
For Oc1c(CN2CCN(c3ccccn3)CC2)cc(Cl)c2cccnc12 the results were PGC1a acetyl inh inactive.
`CC(/C=N/n1c(COc2ccccc2)n[nH]c1=S)=C\c1ccccc1` gave Cneo AK release inactive, rRNA inh HTS inactive, HIV Env fusion inactive and ERAP1 inh inactive.
`Nc1nn(-c2ccccc2)c(N)c1N=Nc1ccc2c(c1)OCO2` gave HIV Env fusion inactive.
For C[C@@H]1CN([C@H](C)CO)C(=O)c2cc(NC(=O)Nc3cccc4ccccc34)ccc2O[C@@H](C)CCCCO[C@H]1CN(C)S(C)(=O)=O the results were FGF22 binding inactive, rRNA inh HTS inactive, ERAP1 inh inactive and PGC1a acetyl inh inactive.
For COc1cccc(-n2ccnc2SCC(=O)NCc2ccccc2)c1 the results were Cneo AK release inactive and PGC1a acetyl inh inactive.
`O=C(O)c1c2c(nc3ccc(S(=O)(=O)N4CCC(C(=O)NC5CCCC5)CC4)cc13)CCCCC2` gave Cneo AK release inactive, FGF22 binding inactive, rRNA inh HTS inactive, HIV Env fusion inactive, ERAP1 inh inactive and PGC1a acetyl inh inactive.
Screening COC(c1ccccc1)c1nnc(CCC(=O)NCCCc2ccccc2)o1 (stereo unspecified) returned Cneo AK release inactive, FGF22 binding inactive, rRNA inh HTS inactive, HIV Env fusion inactive, ERAP1 inh inactive and PGC1a acetyl inh inactive.
`Cc1ccc2c(C)nc(Nc3nc(CSc4nnnn4-c4ccccc4)cc(=O)[nH]3)nc2c1` gave HIV Env fusion 69.7 and PGC1a acetyl inh inactive.
CC(=O)c1cccc(NC(=O)Nc2cnn(Cc3ccc(Cl)cc3Cl)c2)c1 was read as Cneo AK release inactive, HIV Env fusion 64.3 and PGC1a acetyl inh inactive.
Screening O=C(Nc1nc2ccc(F)cc2s1)c1cccs1 returned FGF22 binding inactive, rRNA inh HTS inactive, HIV Env fusion inactive, ERAP1 inh inactive and PGC1a acetyl inh inactive.
`N#CCCN(C(=O)CN1CCN(S(=O)(=O)c2ccc(Cl)s2)CC1)c1ccc(F)cc1` gave Cneo AK release inactive, FGF22 binding inactive, rRNA inh HTS inactive, HIV Env fusion 62.4, ERAP1 inh inactive and PGC1a acetyl inh inactive.
For O=C(/C=C/Nc1ccc(Nc2ccccc2)cc1)c1cccs1 the results were FGF22 binding inactive, rRNA inh HTS -22.7, HIV Env fusion inactive, ERAP1 inh inactive and PGC1a acetyl inh inactive.
Screening Cc1cc(/C=C2/SC(=S)N(c3ccc([N+](=O)[O-])cc3)C2=O)c(C)n1-c1cccnc1 returned FGF22 binding 43.4, rRNA inh HTS inactive, HIV Env fusion inactive and ERAP1 inh inactive.
For N#C/C(=C(/O)CCl)c1nnc2n1CCCCC2 the results were Cneo AK release inactive, FGF22 binding inactive, rRNA inh HTS inactive, HIV Env fusion inactive, ERAP1 inh inactive and PGC1a acetyl inh inactive.
`O=C(NCc1nc(-c2ccc(C(F)(F)F)cc2)no1)Nc1cc(Cl)cc(Cl)c1` gave FGF22 binding inactive, rRNA inh HTS -46.9, HIV Env fusion inactive, ERAP1 inh inactive and PGC1a acetyl inh inactive.
For O=C(CSc1ncnc2sccc12)Nc1ccccc1 the results were FGF22 binding 43.3, rRNA inh HTS inactive, HIV Env fusion inactive, ERAP1 inh inactive and PGC1a acetyl inh inactive.
Screening Cc1noc(C)c1NC(=O)Nc1ccc2c(c1)C(=O)N(C)[C@@H]1CC[C@@H](CC(=O)N[C@@H]3CCN(Cc4ccccc4)C3)O[C@H]1CO2 returned Cneo AK release inactive, FGF22 binding inactive, rRNA inh HTS inactive, HIV Env fusion inactive, ERAP1 inh inactive and PGC1a acetyl inh inactive.
CCc1c(-c2cccc(Cl)c2)ncn1CCc1ccccc1OC was read as FGF22 binding inactive, rRNA inh HTS inactive, HIV Env fusion inactive and ERAP1 inh inactive.
Screening O=C(NC(=S)Nc1cccc(Cl)c1)c1cncc(Br)c1 returned Cneo AK release inactive, FGF22 binding inactive, HIV Env fusion inactive and PGC1a acetyl inh inactive.
For CCOC(=O)C1CCCN(C(=O)C(=O)Nc2ccc3nc4n(c(=O)c3c2)CCCCC4)C1 (stereo unspecified) the results were Cneo AK release inactive, FGF22 binding inactive, rRNA inh HTS -17, HIV Env fusion inactive, ERAP1 inh inactive and PGC1a acetyl inh inactive.
COc1ccccc1-c1csc(C(NC(C)=O)c2cccc(F)c2)n1 (stereo unspecified) was read as Cneo AK release inactive, FGF22 binding inactive, rRNA inh HTS inactive, HIV Env fusion inactive and ERAP1 inh inactive.
For O=C(Nc1ccc2nc3n(c(=O)c2c1)CCCCC3)c1c(F)ccc([N+](=O)[O-])c1F the results were Cneo AK release inactive, FGF22 binding inactive, rRNA inh HTS -22, HIV Env fusion inactive and ERAP1 inh inactive.
